According to ChEMBL document CHEMBL3102858, “Anti-hepatitis C virus dinorditerpenes from the roots of Flueggea virosa” (J Nat Prod, 2014):

How the values were obtained:
[1] = test system: Hepatitis C virus; assay: Antiviral activity against HCV expressing JC1-Luc2A infected in Huh7.5 cells assessed as inhibition of viral infection after 72 hrs by luciferase reporter gene assay; format: functional, organism-based, Hepacivirus hominis; settings: Huh7.5, 72 h
Summary of the method: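 Huh7.5 cells were preseeded at 1 × 10^4 cells/well for 24 h, then exposed to JC1-Luc2A reporter HCV (0.1 MOI) for 4 h. The inoculum was removed and the cells washed three times. Fresh medium with compounds was added. After 72 h, luciferase activity was read in cell lysates (Bright-Glo). EC50 is the concentration inhibiting HCVcc infection by 50%.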

[2] = Cytotoxicity against human Huh7.5 cells after 72 hrs; format: cell-based; settings: Huh-7, 72 h
Summary of the method: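 Huh7.5 cells, derived from human hepatoma Huh7, were grown in DMEM with 10% heat-inactivated FBS and 1% nonessential amino acids. They were preseeded at 1 × 10^4 cells/well for 24 h, then given serial compound concentrations. Viable cells were measured after 72 h with the CellTiter 96 Aqueous One Solution kit. IC50 is the concentration inhibiting cell growth by 50%.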

[3] = Therapeutic index, ratio of IC50 for human Huh7.5 cells to EC50 for HCV; format: cell-based, Huh-7; settings: read-out: Ratio IC50/EC50
Summary of the method: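 TI was calculated as IC50/EC50. IC50 came from the 72 h Huh7.5 viability assay and EC50 from the 72 h JC1-Luc2A HCVcc luciferase infection assay.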

Row | SMILES | EC50 [1] [µM] | IC50 [2] [µM] | selectivity ratio [3]
1 | Cc1cc2c(cc1O)[C@]1(C)CC[C@H](O)C(C)(C)[C@H]1C=C2 | 5.6 | 54.9 | 9.8
2 | C=Cc1c(C)c(O)cc2c1CC[C@@H]1C(C)(C)[C@H](O)CC[C@@]21C [SPRUCEANOL] | 5 | 52.4 | 10.5
3 | C=CCc1ccc(O)c(-c2ccc(O)c(CC=C)c2)c1 [HONOKIOL] | 9.4 | – | 6.2
4 | Cc1cc2c(cc1O)[C@]1(C)CCC(=O)C(C)(C)[C@H]1[C@H](O)C2 | 52.8 | 292 | 5.5
5 | Cc1cc2c(cc1O)[C@]1(C)CC[C@H](O)C(C)(C)[C@H]1CC2 | 12 | 54.3 | 4.5
6 | Cc1cc2c(cc1O)[C@]1(C)CCC(=O)C(C)(C)[C@H]1C=C2 | 25.5 | 86.5 | 3.4

More lines, main results first:

Row | EC50 [1] [µM] | SMILES | IC50 [2] [µM] | selectivity ratio [3]
7 | 52.7 | C=C[C@]1(C)C=C2CC[C@H]3C(C)(C)[C@H](O)CC[C@]3(C)[C@H]2C[C@@H]1O | 167 | 3.2
8 | 24.9 | COc1cc2c(cc1C)C=C[C@@H]1C(C)(C)[C@H](O)CC[C@@]21C | 70 | 2.8
9 | 47.3 | COc1cc2c(cc1C)C=C[C@@H]1C(C)(C)C(=O)CC[C@@]21C | 81.8 | 1.7
10 | 7.5 | COc1cc2c(cc1C)[C@H]1C[C@@H]3C(C)(C)[C@H](O)CC[C@@]23CO1 | 419 | 55.9
11 | 30.5 | COc1cc2c(cc1CO)C=C[C@@H]1C(C)(C)[C@@H](O)CC[C@@]21C | 151 | 4.9
12 | 27.4 | COc1cc2c(cc1CO)C=C[C@@H]1C(C)(C)[C@H](O)CC[C@@]21C | 125 | 4.6
13 | 6.6 | COc1cc2c(cc1C)CC[C@@H]1C(C)(C)[C@@]3(O)CC[C@@]21CO3 | 297 | 45
